Screens from PubChem BioAssay.
S100A4 MyoIIA: inhibitors of S100A4-myosin IIA peptide binding, primary screen, biochemical, fluorescence polarization, TAMRA-MyoIIA peptide; Protein S100-A4 (Homo sapiens), P26447; inhibition, % at 10.7 µM; 0.14% of 360,000 active; AID 652163, 2013;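 active means mean inhibition of at least 70% across replicates, with every replicate also reaching that level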
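Material: S100A4 monomer protein / Buffer or medium: 50 mM HEPES pH 7.2, 10 mM CaCl2, 100 mM KCl / Times: 5 min incubation before reading / Benchmarks: neutral control DMSO, positive control TFP / Reagent: labelled myosin peptide probe, 5 nM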
F508del corr: F508del CFTR correction, initial screen, CFBE line, single point. 0.36% of 350,000 active. AID 720511, 2013. CFBE cells, YFP halide quenching; stimulated with forskolin plus potentiator P3; % fluorescence drop versus neutral controls. activity (quench increase), % at 7.58 µM;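 active means mean added fluorescence quench of at least 8% versus neutral control, with both replicates also reaching 8%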;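 further: cells transiently co-express mutant CFTR-F508del with the halide-sensitive YFP; corrector assay measuring rescue of mutant channel to the surface after 24 h compound exposure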
FGF22 binding: binders of human FGF22 protein, primary screen, FGF22 synaptogenesis inhibitor project, biophysical, thermal shift, single point; 1.5% of 340,000 active; Fibroblast growth factor 22 (Homo sapiens), Q9HCT0; recombinant FGF22 thermal shift, SYPRO orange fluorescence; percent of sucrose octasulfate shift, DMSO zero; activity (Tm shift, normalised), % at 9.99 µM;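 active means mean Tm shift, scaled 0 neutral to 100 positive control, at about 1.3% or above, every replicate too, limit read from the data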
E-sel inducer: E-selectin induction in HUVECs, primary screen, imaging, HUVEC, immunofluorescence imaging, single point; 0.37% of 260,000 active; normalized: neutral wells 0, TNF-alpha wells 100; AID 686992, 2013; activation, % at 7.58 µM; P16581;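 active means mean E-selectin-positive cell signal at least 10% of the positive control, reached in at least 60% of replicates, without over 20% cell loss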
Target sequence (P16581 whole entry, looked up): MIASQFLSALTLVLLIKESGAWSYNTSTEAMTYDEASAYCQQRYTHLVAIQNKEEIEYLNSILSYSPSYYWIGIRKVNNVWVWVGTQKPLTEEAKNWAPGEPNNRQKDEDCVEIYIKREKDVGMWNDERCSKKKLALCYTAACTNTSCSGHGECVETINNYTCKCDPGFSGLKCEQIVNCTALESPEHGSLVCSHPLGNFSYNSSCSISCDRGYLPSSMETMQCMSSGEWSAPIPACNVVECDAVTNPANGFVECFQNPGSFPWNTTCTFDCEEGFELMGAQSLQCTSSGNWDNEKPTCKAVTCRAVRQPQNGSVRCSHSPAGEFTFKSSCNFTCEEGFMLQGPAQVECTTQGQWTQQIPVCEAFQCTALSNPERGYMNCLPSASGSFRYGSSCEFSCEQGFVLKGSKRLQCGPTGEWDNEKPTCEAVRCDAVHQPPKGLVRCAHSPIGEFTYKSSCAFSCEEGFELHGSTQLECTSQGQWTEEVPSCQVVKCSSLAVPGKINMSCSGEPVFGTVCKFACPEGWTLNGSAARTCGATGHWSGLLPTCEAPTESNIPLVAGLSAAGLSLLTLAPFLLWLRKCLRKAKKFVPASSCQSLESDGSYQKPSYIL
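Test system – human umbilical vein endothelial cells (HUVEC), E-selectin induction · Input – 3,000 HUVEC seeded per well · Buffer or medium – EGM-2, gelatin · Compound dosing – single-point compound dose · Detection – immunofluorescence imaging · Measure – percent E-selectin-positive cells · Controls – TNF-alpha high, DMSO low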
Env fusion inh: inhibitors of HIV-1 Env-driven cell-cell fusion, primary screen, HeLa-JRFL effector, CEM21 target cells, luciferase; 1.1% of 360,000 active; AID 651610, 2012; inhibition, % at 12.3 µM;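 active means mean replicate inhibition score of at least 50 and every replicate individually at or above 50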
A number is an active result; – = inactive; · = not tested or not shown; + = active, no number; [ ] = another dose, or the depositor's remark. An excerpt weighted towards active compounds, which were near 2.7% of everything screened.

SMILES	S100A4 MyoIIA	F508del corr	FGF22 binding	E-sel inducer	Env fusion inh
C[C@H](NC(=O)C[C@H]1CC[C@H](NC(=O)CN2CCOCC2)[C@@H](CO)O1)c1ccccc1	–	–	–	–	–
COc1ccc2sc(-c3ccccc3OC)c(-c3ccc(O)cc3)c2c1	–	–	–	42	–
COc1cccc(S(=O)(=O)N[C@H]2CC[C@H](CCn3cc(-c4ccccc4OC)nn3)O[C@@H]2CO)c1	–	–	–	–	–
CN(C)CCCNC(=O)c1ccc(Oc2ccccc2)cc1	–	–	44	·	–
COc1ccc2[nH]c(C)c(CCNC(=S)Nc3ccccc3OC)c2c1	–	–	43	–	–
Cc1ccc(NC(=O)c2cc(CC(C)C)nc3ccccc23)cc1	–	–	–	·	68
C[C@@H]1CN([C@@H](C)CO)C(=O)c2cc(NC(=O)CCN3CCOCC3)ccc2O[C@H]1CN(C)C(=O)Nc1ccc(F)cc1	–	–	–	–	·
CCOC(=O)COc1ccccc1/C=C1\NC(=O)NC1=O	–	–	–	·	–
CCCCCCn1c(=O)n2n(c1=O)C[C@]1(OC(=O)Nc3c(C)noc3C)CN(S(=O)(=O)c3ccc(C)cc3)C[C@]1(O)C2	–	–	43	–	–
C[C@@H]1CN([C@H](C)CO)S(=O)(=O)c2ccc(-c3cccnc3)cc2O[C@H]1CN(C)C(=O)CN(C)C	–	–	–	–	–
COc1cc(OC)cc(-c2cc3ccc(OC)cc3cn2)c1	–	10	–	·	–
CCS(=O)(=O)Nc1ccc2c(c1)C(=O)N(C)[C@@H]1CC[C@@H](CC(=O)N3CCOCC3)O[C@@H]1CO2	–	–	–	–	–
CSc1nc2ccccc2s1	–	–	–	·	·
CCn1nnnc1NCc1ccc(OCc2ccc(F)cc2Cl)c(OC)c1	–	–	43.4	·	–
NC(=O)CSc1nccn1Cc1ccc(Cl)cc1	–	–	–	–	–
Cc1cc(NC(=S)NC(=O)CC(C)C)ccc1Br	–	–	35	·	·
C=CCON/C(CCC)=C1\C(=O)C(C(=O)OC)C(C)(C)CC1=NC (stereo not given)	–	–	44	–	–
O=C(N[C@@H]1CC[C@@H](CCn2cc(C3(O)CCCC3)nn2)O[C@H]1CO)c1ccccc1F	–	–	–	–	–
CS(=O)(=O)Nc1ccc2c(c1)[C@@H]1C[C@@H](CC(=O)NCCc3ccccc3)O[C@@H](CO)[C@@H]1O2	–	–	–	–	–
CN1C(=O)c2cc(NC(=O)c3ccc(Cl)cc3)ccc2OC[C@H]2O[C@@H](CC(=O)NCc3cccc(F)c3)CC[C@H]21	–	–	–	–	·
COc1cccc(Nc2nc(-c3sc(NC(=O)c4ccco4)nc3C)cs2)c1	–	–	–	–	66
O=C(Nc1ccc(F)cc1)N1CCN(c2ncccn2)CC1	–	–	43	–	–
COc1ccc2c3c([nH]c2c1)[C@H](CO)N(Cc1ccccn1)CC31CN(C(=O)c2ccccn2)C1	·	–	–	–	·
C[C@H]1CN([C@@H](C)CO)C(=O)c2cc(C3=CCCCC3)cnc2O[C@H]1CN(C)Cc1ccccc1	–	–	–	–	–
O=C(COC(=O)COc1ccccc1)NCCc1ccccc1	–	–	–	–	–
SMILES	S100A4 MyoIIA	F508del corr	FGF22 binding	E-sel inducer	Env fusion inh
COC(=O)c1c(C)[nH]c(O)c1C=Nc1ccc(Oc2ccccc2)cc1	–	–	43.6	·	–
COc1ccc(Nc2oc(COc3ccc(Cl)cc3)nc2C#N)cc1	·	·	·	·	84.4
COc1cccc(-c2cc(C(=O)Nc3ccncc3)c3ccccc3n2)c1	–	–	–	–	–
O=C(NCCN1CCOCC1)c1ccc(CSc2nc3ccncc3n2Cc2ccc(F)cc2)cc1	–	–	44	·	–
COc1ccc(S(=O)(=O)N[C@@H]2C=C[C@H](CC(=O)NCc3ccccc3F)O[C@@H]2CO)cc1	–	–	–	–	–
Cc1cc2ccccc2n1CCNC(=O)Cc1ccccc1	–	–	–	–	·
COCCNC(=O)C(c1ccc(C)o1)N(CCOC)C(=O)Cn1nnc2ccccc21 (stereo not given)	–	–	44	·	–
CC1=C(C#N)C(c2ccccc2)C2=C(N1)c1ccccc1C2=O (stereo not given)	–	·	–	–	–
CO[C@H]1CN(C)C(=O)c2ccc(NC(C)=O)cc2OC[C@H](C)N(C(=O)C2CC2)C[C@H]1C	–	–	–	–	·
Cc1ccccc1-c1cc(C(=O)Nc2sc(C(=O)OC(C)C)c(C)c2C#N)c2ccccc2n1	·	·	·	–	63
COc1cc2c3nnc(-c4ccccc4)c-3cn(Cc3ccc(F)cc3)c2cc1OC	–	–	44	·	–
COc1cc(/C(C)=N\NC(=O)CSc2nc3ccccc3n2C)ccc1O	–	–	–	–	–
C=CCNc1nc2c(c(=O)n(C)c(=O)n2C)n1CCCCCC	·	·	·	·	92.1
C[C@H](CO)N1C[C@H](C)[C@H](CN(C)C(=O)NC2CCCCC2)Oc2ccc(NC(=O)CCN3CCOCC3)cc2C1=O	–	–	–	–	·
CC(C)NC(=O)Nc1ccc2c(c1)C(=O)N([C@@H](C)CO)C[C@@H](C)[C@@H](CN(C)Cc1ccc(C(F)(F)F)cc1)OCCCC[C@@H](C)O2	–	–	–	·	70[16.7 µM]
Cc1ccc(OCCCc2c(C)n[nH]c2C)cc1	–	–	–	–	–
O=C1c2ccccc2C(Nc2ccccc2)N1Cc1ccc2c(c1)OCO2 (stereo not given)	–	–	–	·	–
CC(C)OC(=O)C1CC(C)(O)C(=O)C(C(=O)OC(C)C)C1c1ccc([N+](=O)[O-])cc1 (stereo not given)	–	–	43	·	–
CC(C)(C)OC(=O)N1CCC(NC(=O)c2[nH]cnc2C(=O)Nc2ccccc2)CC1	–	–	–	–	–
Cc1noc(C)c1S(=O)(=O)N(C)C[C@H]1OCCCC[C@@H](C)Oc2ccc(NC(=O)Nc3ccc(C(F)(F)F)cc3)cc2C(=O)N([C@@H](C)CO)C[C@@H]1C	–	–	–	–	67[16.7 µM]
CC(C)NC(=O)Nc1ccc2c(c1)C(=O)N([C@@H](C)CO)C[C@@H](C)[C@H](CN(C)Cc1ccc(C(F)(F)F)cc1)O2	–	–	–	38	·
Cc1ccc(C(=O)NNC(=O)c2ccc(S(=O)(=O)N3CCCCC3)cc2)cc1	–	9.8	–	·	–
Cc1noc(C)c1NC(=O)N(C)C[C@@H]1Oc2ccc(NC(=O)C3CCCCC3)cc2CC(=O)N([C@@H](C)CO)C[C@H]1C	–	–	–	–	–
Cc1ccc(S(N)(=O)=O)cc1NC(=O)/C=C/c1ccc2c(c1)OCO2	–	–	43	–	–
COc1ccc(NC(=O)Nc2ccc3c(c2)C(=O)N([C@@H](C)CO)C[C@@H](C)[C@@H](CN(C)S(=O)(=O)c2ccc(F)cc2)O3)cc1	·	–	–	37.4	–
COC(=O)C1=C(C)N(Cc2ccccc2)C(=S)N[C@H]1c1ccc(Br)cc1	–	–	–	–	66.7
